Test results from ChEMBL document CHEMBL1148178, “Dicranin, an antimicrobial and 15-lipoxygenase inhibitor from the moss Dicranum scoparium” (1993).
Calls of active or inactive are those of the source. The rule behind the calls is not given here.

Tests used:
[1] = test system: Geobacillus stearothermophilus; assay: Antibacterial activity against Bacillus stearothermophilus NCA 1518 after 24 hrs by disk diffusion assay; type: functional, organism-based
Outline: (§1)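 Sterile 6 mm filter-paper disc bearing sample set in the centre of a Petri dish of 15 ml plate count agar. Overlaid with 3 ml soft nutrient agar (nutrient broth + 0.7% agar) seeded with 1% of a 16–18 h culture of the test strain. Read-out is the diameter of the growth-free zone around the disc.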

Salmonella typhimurium = assay: Antibacterial activity against Salmonella Typhimurium NCIB 10248 after 24 hrs by disk diffusion assay; type: functional, organism-based; conditions: Salmonella enterica subsp. enterica serovar Typhimurium; outline: as §1
Enterococcus faecalis = assay: Antibacterial activity against Streptococcus faecalis NCIB 775 after 24 hrs by disk diffusion assay; type: functional, organism-based; outline: as §1
Staphylococcus aureus = assay: Antibacterial activity against Staphylococcus aureus T-AQ 49/YF29 after 24 hrs by disk diffusion assay; type: functional, organism-based; outline: as §1
Bacillus cereus = assay: Antibacterial activity against Bacillus cereus NCIB 3329 after 24 hrs by disk diffusion assay; type: functional, organism-based; outline: as §1
Pseudomonas aeruginosa = assay: Antibacterial activity against Pseudomonas aeruginosa ATCC 10145 after 24 hrs by disk diffusion assay; type: functional, organism-based; outline: as §1
Escherichia coli = assay: Antibacterial activity against Escherichia coli B74-1 after 24 hrs by disk diffusion assay; type: functional, organism-based; outline: as §1
Bacillus subtilis = assay: Antibacterial activity against Bacillus subtilis NCIB 3610 after 24 hrs by disk diffusion assay; type: functional, organism-based; outline: as §1
Pseudomonas putida = assay: Antibacterial activity against Pseudomonas putida T-AQ 18/YF18 after 24 hrs by disk diffusion assay; type: functional, organism-based; outline: as §1
Glycine max = assay: Inhibition of soybean 15-LOX at 4 uM
Outline: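 15-lipoxygenase assay run by a literature method with arachidonic acid (40 μM) as substrate.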

Structure (SMILES)	Activity [1]	Activity (Salmonella typhimurium)	Activity (Enterococcus faecalis)	Activity (Staphylococcus aureus)	Activity (Bacillus cereus)	Activity (Pseudomonas aeruginosa)	Activity (Escherichia coli)	Activity (Bacillus subtilis)	Activity (Pseudomonas putida)	inhibition (Glycine max) [%]
CC/C=C\C/C=C\C/C=C\C/C=C\CCCCC(=O)O	Active	Active	Active	Active	Active	Active	Active	Active	Active	–
CCCCCC#CCC#CCC#CCC#CCCCC(=O)O	–	–	–	–	–	–	–	–	–	95
